Screens: PubChem, several laboratories
A selection: hits, their analogues and other compounds. The true share with any hit is near 4%.
MT stabilizer = microtubule stabilizers in HeLa cells, primary screen, imaging, high-content imaging | HeLa tubulin immunostaining HCS, 24 h; share of cells brighter than vehicle mean+2SD | % tubulin-high responders, % at 10 µM | 200,000 compounds, 0.83% hits | AID 2205, 2009;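 active means plate Z-score above 3 for both tubulin-high and condensed-nucleus cell shares, with cell loss under 80%, at 10 µM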;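 further: anti alpha tubulin signal scored within the nucleus-defined area of each cell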
bCat nuc transl = modulators of beta-catenin nuclear translocation, primary screen, imaging, HeLa cells, immunofluorescence, high-content; 190,000 compounds, 0.3% hits; nuclear translocation activity, % at 5 µM; AID 1665, 2009;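 active means nuclear translocation activity above 50% at 5 µM, with a well cell count of 50 or more; inconclusive means wells under 50 cells across six images, flagged as toxic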;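 further: per-cell ratio of nuclear to cytoplasmic median beta-catenin stain intensity; plate controls were DMSO negative control for no effect and GSK-3 inhibitor IX positive control for full effect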
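assay system = human HeLa cells, endogenous beta-catenin | times = compound treatment 24 h, 37°C, 5% CO2 | detection = Anti-beta-catenin immunofluorescence on PFA-fixed, Triton-permeabilized cells, DAPI nuclei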
WT yeast gro inh = growth inhibition of WT strain, primary screen, mitochondrial fusion inhibitor project, WT and mutant strains, chemical genetic; mitochondrial fusion phenotypic screen; inhibition, % at 10 µM; 190,000 compounds, 2.1% hits; in the data active means inhibition above about 58%; tested in S. cerevisiae
KCC2 mod = KCC2 cotransporter modulators, thallium flux, primary screen, cell-based, HEK293 KCC2, FluoZin-2 fluorescence, MLSMR; B-score of Tl+ flux slope (higher = more flux/activation; lower = inhibition) at 10 µM; KCC2 cells, thallium flux FluoZin-2 fluorescence; 190,000 compounds, 2.2% hits; AID 1456, 2008;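 active means thallium flux slope and its plate-corrected score both differing from the plate sample mean at a set confidence after two filtering rounds, in either direction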;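 further: slope of fluorescence scaled to starting intensity during 10 to 20 s after thallium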
Pf gametocyte = late stage P. falciparum gametocyte viability inhibitors, primary screen, ATP luminescence, HTS | P. falciparum stage V gametocytes, 24 h | 150,000 compounds, 0.065% hits | AID 743093, 2013 | inhibition, % at 10.9 µM;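 active means inhibition above the mean plus 3 SD of compounds within the control limits, set per campaign, cut at about 38% in these data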;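 further: 0% = DMSO wells and 100% = medium only without gametocytes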
KCC2 sec1 = KCC2 modulators in sodium-free buffer, confirmation, cell-based, HEK293 KCC2, thallium flux, secondary assay | shares compounds with KCC2 mod | FluoZin2 fluorescence; active compounds read high | normalised thallium flux (F/F0 slope) at 10 µM | 3,700 compounds, 15% hits | AID 1713, 2009;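 active means thallium flux slope above the same plate's solvent-only control mean plus 3 SD; inconclusive means the two replicate wells disagree; inactive means no significant difference from solvent-only control wells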
KCC2 bumet counter = thallium flux persisting under bumetanide in KCC2 cells, confirmation, counter-screen for KCC2 modulator project, cell-based, HEK293 KCC2, FluoZin2, secondary assay 3; 3,700 compounds, 49% hits; normalized thallium flux at 10 µM; HEK293-KCC2 + bumetanide/ouabain; active compounds read high; shares compounds with KCC2 mod;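 active means thallium entry rate above the same plate's blocked-transporter control wells by more than 3 SD; inconclusive means the two repeat wells disagree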;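 further: raw slope of fluorescence over initial fluorescence between 10 and 20 s after thallium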
KCC2 sec2 = KCC2 modulators without ouabain present, confirmation, cell-based, HEK293 KCC2, thallium flux, FluoZin2, secondary assay 2; AID 1715, 2009; normalized thallium flux at 10 µM; thallium flux FluoZin2 fluorescence; actives lie on both sides; F/F0 rise rate, 10–20 s post-thallium; 3,700 compounds, 23% hits; shares compounds with KCC2 mod;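 active means thallium flux slope more than 3 SD above or below the plate's solvent-only control mean, mostly below; inconclusive means the two repeat wells disagreed; inactive means no significant shift from solvent-only controls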;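 further: raw slope with 0.1% DMSO as baseline and bumetanide as block control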
HEK293 Tl flux = thallium flux modulation in parental HEK cells, confirmation, counter-screen for KCC2 modulator project, cell-based, counterscreen 1; shares compounds with KCC2 mod; HEK293 parental cells, thallium flux FluoZin2, ouabain; baseline-ratio fluorescence slope, 10–20 s after thallium; thallium flux rate (normalised fluorescence) at 10 µM; 3,700 compounds, 46% hits; AID 1716, 2009;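 active means thallium flux rate significantly above the same plate's solvent-only control wells, beyond their mean plus 3 SD; inconclusive means the two replicate wells gave conflicting results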
KCC2 retest ouab = KCC2 inhibitors and activators, ouabain retest, confirmation, HEK-KCC2 cells. shares compounds with KCC2 mod. HEK293-KCC2, thallium flux FluoZin2 fluorescence; bidirectional: low = inhibitor, high = activator. raw Tl+ flux slope (below DMSO = inhibition, above = activation) at 10 µM. 3,700 compounds, 48% hits. AID 1717, 2009;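 active means thallium flux slope beyond 3 SD from same-plate DMSO control mean in most replicates, usually higher, sometimes lower; inconclusive means repeat tests gave conflicting results; inactive means no significant difference from controls in most replicates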;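 further: slope of initial-normalized fluorescence between seconds 10 and 20 after thallium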
HEK counter2 = native HEK Tl+ uptake effects, second counter-screen – HEK cells, counterscreen 2, counter-screen for KCC2 modulator project, confirmation; shares compounds with KCC2 mod; HEK293 parental, thallium flux FluoZin-2 fluorescence slope; thallium flux slope at 10 µM; 3,700 compounds, 33% hits; AID 1718, 2009;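 active means thallium flux slope above the same plate's solvent-control mean plus 3 SD in both duplicate wells; inconclusive means duplicate wells that disagreed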;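 further: run without ouabain in cells lacking the KCC2 cotransporter; slope of fluorescence scaled to its starting value between 10 and 20 s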
* hit, by the source's call; ? = inconclusive; nt = no result shown.

SMILES	MT stabilizer	bCat nuc transl	WT yeast gro inh	KCC2 mod	Pf gametocyte	KCC2 sec1	KCC2 bumet counter	KCC2 sec2	HEK293 Tl flux	KCC2 retest ouab	HEK counter2
C#CCNC(=O)C1=C[C@@H](c2ccc3c(c2)OCO3)C[C@@H](OCCCCO)O1	nt	nt	nt	nt	-33.7	nt	nt	nt	nt	nt	nt
CCOC(=O)CP(=O)(c1ccccc1)c1ccccc1	1.0	nt	19.6	nt	nt	nt	nt	nt	nt	nt	nt
CC1=CCC[C@@H]2[C@@](C)(CC/C(C)=C/C(=O)O)[C@H](C)CC[C@@]12C	2.7	nt	73.3*	3.52*	-7.7	0.00732	0.0118*	0.0267	0.0148*	?	0.0107
Cc1ccc(-c2cc(-c3n[nH]c(=S)n3C)c3ccccc3n2)cc1	5.0	-3.7	69.9*	10.7*	nt	0.00915	0.0444*	0.0312	0.0122*	?	?
O=C(N/N=C/c1cccc(OC(=O)c2ccco2)c1)c1ccc(F)cc1	1.5	-0.9	-12.4	0.0046	nt	nt	nt	nt	nt	nt	nt
Cc1cccc(NC(=O)CSc2nnc(CSc3nc(C)cc(C)n3)n2Cc2ccco2)c1	1.7	-3.0	-1.9	nt	12.6	0.00656	0.00406	0.0299	?	0.0164	0.00933
CC(=O)n1c(=O)oc2ccccc21	nt	nt	nt	nt	16.2	nt	nt	nt	nt	nt	nt
O=C(CNC(=O)c1cccs1)NC1=NCCS1	3.5	2.8	-11.3	2.86*	14.0	0.00573	0.00491	0.0302	0.00799	0.0191	0.011
O=C1N(Cc2ccc(F)cc2)CCN1c1ccc(F)cc1	4.4	2.8	0.9	-3.34*	-20.7	0.00665	?	0.0304	0.0112*	?	0.0116
S=c1[nH]nc(-c2ccc(Cl)cc2)n1/N=C/c1cccs1	nt	0.4	nt	22.5*	-8.4	0.00806	0.025*	0.0423*	0.0305*	0.0415*	0.0239*
CCn1nc(C(=O)OCC(=O)c2ccc(F)cc2)c2ccccc2c1=O	1.7	-0.4	4.1	-5.36*	-11.0	0.00611	0.00434	0.0272	?	?	0.00924
O=C(CCSc1ccccc1)OCn1nnc2ccccc2c1=O	3.1	1.3	-4.5	-1.5	-6.9	nt	nt	nt	nt	nt	nt
O=C(N/N=C/c1ccccn1)c1cc(-c2ccc(Br)cc2)nc2ccccc12	nt	0.0	nt	9.42*	-18.3	0.0109	0.0249*	0.0349	?	?	?
CN(C)c1ccccc1C(=O)N1CCCC(C(=O)c2ccc3ccccc3c2)C1 (stereo not given)	4.0	-1.1	25.6	-0.0604	9.5	nt	nt	nt	nt	nt	nt
CC1CCN(Cc2nnnn2-c2cccc([N+](=O)[O-])c2)CC1	4.8	1.3	2.2	0.29	-11.3	nt	nt	nt	nt	nt	nt
O=C(Cn1nnc(-c2ccccc2-n2cnnn2)n1)NCc1ccccc1	2.5	-8.3	-15.6	-3.98*	nt	0.00823	0.00458	?	0.00805	0.0186	0.0115
CCn1c(-c2ccccc2)c[nH]c1=S	3.5	1.5	-8.2	0.0626	nt	nt	nt	nt	nt	nt	nt
O=C(N/N=C/c1cccs1)c1n[nH]c2c1CCCC2	nt	0.2	nt	0.374	-13.4	nt	nt	nt	nt	nt	nt
COc1ccc(-c2oc3ccccc3c(=O)c2OC(C)=O)cc1	6.7	-4.5	20.0	54.9*	-51.7	0.0224*	0.0904*	0.0412	?	0.0706*	?
COc1ccc(C(C)(C)C)cc1NC(=O)COC(=O)c1ccc([N+](=O)[O-])o1	2.5	1.8	75.7	-0.781	-0.4	nt	nt	nt	nt	nt	nt
Cc1ccsc1/C=N/NC(=O)Cc1cccn1C	4.2	0.3	-4.1	-0.0102	8.7	nt	nt	nt	nt	nt	nt
Cc1cccc(NC(=O)c2cc([N+](=O)[O-])ccc2Cl)c1O	1.4	1.5	4.9	-3.6	nt	nt	nt	nt	nt	nt	nt
COc1ccc(S(=O)(=O)N(CCc2ccccc2)CC(=O)O)cc1	0.8	nt	3.0	0.394	9.8	nt	nt	nt	nt	nt	nt
O=C(CSc1nc2cc(Cl)ccc2s1)c1cc2ccccc2o1	2.1	-4.4	40.5	4.47*	nt	0.0251*	0.0551*	0.0388	0.0307*	0.0476*	0.0173*
Cc1ccc(/C=C2\S/C(=N/S(=O)(=O)c3cccs3)NC2=O)cc1	nt	0.6	nt	5.66*	6.4	0.00669	0.0158*	0.0299	0.014*	?	0.0164*
O=[N+]([O-])c1cccc(/C=N/n2c(COc3ccccc3)n[nH]c2=S)c1	2.2	-0.4	4.5	59.1*	-5.3	0.0113	0.15*	0.0311	0.0193*	0.0589*	0.0122*
O=C(N/N=C/c1ccccn1)c1cc(-c2ccc(Cl)cc2)nc2ccccc12	7.8	-3.9	61.6	7.5*	-7.7	?	0.0423*	0.0328	0.0177*	0.0268	?
Cc1sc2nc(C3CC3)nc(SCC(=O)N3CCCc4ccccc43)c2c1C	4.7	0.3	38.2	8.5*	-10.7	0.0105	0.0192*	0.0316	0.0129*	?	0.012*
COC(=O)N/N=C/c1c(C)cc(C)cc1C	3.7	3.4	5.8	-5.31*	nt	0.0103	0.00583	0.0325	0.00754	0.0236	0.0109
COc1ccc(NC(=O)CSc2nc(-c3ccncc3)nn2CC(=O)N2CCCC2)cc1	2.8	-8.5	6.5	-4.25*	11.0	0.0069	0.00477	0.0279	0.00737	0.018	0.0105
